The target in data set [1] is T1, 3',5'-cyclic-AMP phosphodiesterase 4B (Homo sapiens, UniProt Q07343). The experiment in a line: Inhibition of human recombinant PDE4B2 assessed after 60 mins by IMAP fluorescence polarization assay.
The test system of data set [2] is Astrocyte. The experiment in a line: Inhibition of LPS-induced NO production in rat astrocytes treated for 1 hr at 10 uM before LPS challenge measured after 24 hrs by Griess assay. The class given is functional, cell-based. An outline of the steps: (§1)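 After 2 days, cells were pretreated with compound (10 μM), then LPS (10 μg/mL) was added for 24 h. Nitrite in the supernatant was measured by Griess reagent (15 min, room temperature, absorbance 492/540 nm). Mean ± SD of three experiments.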

Data set [3] addresses T2, 3',5'-cyclic-AMP phosphodiesterase 7B (Homo sapiens, UniProt Q9NP56). The experiment in a line: Inhibition of human recombinant PDE7B assessed as inhibition of hydrolysis of [3H]cAMP after 20 mins by scintillation proximity assay. An outline of the steps:
(§2)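 Scintillation proximity assay with human recombinant enzyme: PDE7A1 0.02 U, PDE3A 0.02 U, PDE7B 0.5 U, PDE8A 0.5 U. Enzyme incubated with 5 nCi [3H]cAMP and inhibitor in kit buffer for 20 min at 30 °C. SPA beads added and shaken 1 h at room temperature, settled 30 min, radioactivity counted.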

Data set [4] addresses T3, 3',5'-cyclic-AMP phosphodiesterase 4D (Homo sapiens, UniProt Q08499). The experiment in a line: Inhibition of human recombinant PDE4D3 assessed after 60 mins by IMAP fluorescence polarization assay.
Data set [5] concerns Microglia. The experiment in a line: Inhibition of LPS-induced NO production in rat microglia treated for 1 hr at 10 uM before LPS challenge measured after 24 hrs by Griess assay. Format: functional. An outline of the steps:
as §1

Data set [6] addresses cGMP-inhibited 3',5'-cyclic phosphodiesterase 3A (Homo sapiens) (UniProt Q14432). The experiment in a line: Inhibition of human recombinant PDE3A assessed as inhibition of hydrolysis of [3H]cAMP at 10 uM after 20 mins by scintillation proximity assay. An outline of the steps:
as §2

For data set [7], the target named is T3, 3',5'-cyclic-AMP phosphodiesterase 4D. Description: Inhibition of human recombinant PDE4D3 assessed at 10 uM after 60 mins by IMAP fluorescence polarization assay.
Data set [8] concerns the target T4, High affinity 3',5'-cyclic-AMP phosphodiesterase 7A (Homo sapiens, UniProt Q13946). Description: Inhibition of human recombinant PDE7A1 assessed as inhibition of hydrolysis of [3H]cAMP at 10 uM after 20 mins by scintillation proximity assay. An outline of the steps:
as §2

The target of data set [9] is T2, 3',5'-cyclic-AMP phosphodiesterase 7B. The experiment in a line: Inhibition of human recombinant PDE7B assessed as inhibition of hydrolysis of [3H]cAMP at 10 uM after 20 mins by scintillation proximity assay. An outline of the steps: as §2
Data set [10] concerns the target T4, High affinity 3',5'-cyclic-AMP phosphodiesterase 7A. The experiment in a line: Inhibition of human recombinant PDE7A1 assessed as inhibition of hydrolysis of [3H]cAMP after 20 mins by scintillation proximity assay. An outline of the steps:
as §2

Data set [11] relates to SH-SY5Y. Description: Cytoprotective activity against 6-OHDA-induced death of human SH-SY5Y cells pretreated for 1 hr at 10 uM measured 16 hrs post 6-OHDA challenge by MTT assay. Format: functional, cell-based. An outline of the steps: (§3)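 Human neuroblastoma SH-SY5Y grown in F12/EMEM with 2 mM glutamine, 1% nonessential amino acids and 15% FBS at 37 °C, 5% CO2. Semiconfluent cells pretreated 1 h with compound, then 6-OHDA (35 μM) added for 16 h. Viability by MTT (0.5 mg/mL, 4 h), SDS/HCl solubilisation, absorbance 595 nm. Mean ± SD of three experiments.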

The target in data set [12] is T1, 3',5'-cyclic-AMP phosphodiesterase 4B. Description: Inhibition of human recombinant PDE4B2 assessed at 10 uM after 60 mins by IMAP fluorescence polarization assay.
Data set [13] has as its system Astrocyte. Description: Inhibition of LPS-induced NO production in rat astrocytes. Format: functional, cell-based.
The target in data set [14] is T5, Phosphodiesterase 7 (Homo sapiens, UniProt Q13946+Q9NP56). The experiment in a line: Inhibition of PDE7 (unknown origin). Format: protein assay.
Data set [15] relates to Mus musculus. Description: Emetogenic potential in surrogate emesis CD1 mouse model assessed as effect on xyclacine/ketamine-induced loss of righting reflex at 0.1 to 10 mg/kg, sc. The class given is ADME, organism-based. Also noted: dose 0.1-10 mg/kg, route subcutaneous. The note with it: in vivo.
Data set [16] relates to Mus musculus. The experiment in a line: Emetogenic potential in surrogate emesis CD1 mouse model assessed as effect on xyclacine/ketamine-induced loss of righting reflex at 1 mg/kg, sc. The class given is ADME, organism-based. Also noted: dose 1 mg/kg, route subcutaneous. The settings on record: in vivo. An outline of the steps:
(§4)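 Male CD1 mice (25–30 g) anesthetized ip with xylazine 10 mg/kg plus ketamine 100 mg/kg. Test agent or vehicle given sc 15 min later in 60% PEG/saline (0.1 mL/10 g). Duration of anesthesia is timed to return of righting reflex. Mean ± SEM, n = 10–19 per group, ANOVA with Dunnett post hoc test.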

Data set [17] has as its system Mus musculus. Description: Emetogenic potential in surrogate emesis CD1 mouse model assessed as effect on xyclacine/ketamine-induced loss of righting reflex at 1 mg/kg, sc. The settings on record: in vivo.
Data set [18] has as its target High affinity cGMP-specific 3',5'-cyclic phosphodiesterase 9A (Homo sapiens) (UniProt O76083). The experiment in a line: Inhibition of human recombinant PDE9A assessed at 10 uM after 60 mins by IMAP fluorescence polarization assay. An outline of the steps:
(§5)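 Fluorescence polarization IMAP assay. PDE1 at 2 U and PDE9 at 0.05 U, incubated with 1 nM fluorescein-cAMP (or fluorescein-cGMP for PDE5) plus inhibitor for 60 min at ambient temperature. Stopped with IMAP binding reagent, stood 1 h, FP ratio read. IC50 from a sigmoidal fit of FP versus log concentration. Means ± SD of two experiments with duplicates.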

The target in data set [19] is High affinity cAMP-specific and IBMX-insensitive 3',5'-cyclic phosphodiesterase 8A (Homo sapiens) (UniProt O60658). Description: Inhibition of PDE8A (unknown origin) at 10 uM. An outline of the steps:
as §2

Data set [20] addresses T5, Phosphodiesterase 7. Description: Inhibition of PDE7 in human SH-SY5Y cells assessed as increase in CREB phosphorylation at 10 uM by Western blot analysis.
Data set [21] concerns the target Dual specificity calcium/calmodulin-dependent 3',5'-cyclic nucleotide phosphodiesterase 1A (Homo sapiens) (UniProt P54750). Description: Inhibition of human recombinant PDE1A assessed at 10 uM after 60 mins by IMAP fluorescence polarization assay. An outline of the steps: as §5
Data set [22] deals with cGMP-specific 3',5'-cyclic phosphodiesterase (Homo sapiens) (UniProt O76074). Description: Inhibition of human recombinant PDE5A assessed at 10 uM after 60 mins by IMAP fluorescence polarization assay. An outline of the steps: as §5
Data set [23] concerns the target cAMP and cAMP-inhibited cGMP 3',5'-cyclic phosphodiesterase 10A (Homo sapiens) (UniProt Q9Y233). Description: Inhibition of human recombinant PDE10A assessed at 10 uM after 20 mins by scintillation proximity assay.
Data set [24] has as its system Mus musculus. Description: Emetogenic potential in surrogate emesis CD1 mouse model assessed as effect on xyclacine/ketamine-induced loss of righting reflex at 2.5 to 10 mg/kg, sc. Also noted: dose 2.5-10 mg/kg, route subcutaneous. The class given is ADME, organism-based. The note with it: in vivo. An outline of the steps: as §4
Data set [25] deals with SH-SY5Y. Description: Cytoprotective activity against 6-OHDA-induced death of human SH-SY5Y cells pretreated for 1 hr at 30 uM measured 16 hrs post 6-OHDA challenge by MTT assay. The class given is functional, cell-based. The note with it: 10 uM, in the assay text read “10 uM” for “30 uM”. An outline of the steps:
as §3

Data set [26] relates to Mus musculus. The experiment in a line: Emetogenic potential in surrogate emesis CD1 mouse model assessed as effect on xyclacine/ketamine-induced loss of righting reflex at 5 mg/kg, sc. The note with it: in vivo. The class given is ADME, organism-based. Further details: dose 5 mg/kg, route subcutaneous. An outline of the steps:
as §4

Active and inactive are the calls of the source. No cut-off for these calls is given here.

Chain of cGMP-inhibited 3',5'-cyclic phosphodiesterase 3A (Homo sapiens) (Q14432 whole entry): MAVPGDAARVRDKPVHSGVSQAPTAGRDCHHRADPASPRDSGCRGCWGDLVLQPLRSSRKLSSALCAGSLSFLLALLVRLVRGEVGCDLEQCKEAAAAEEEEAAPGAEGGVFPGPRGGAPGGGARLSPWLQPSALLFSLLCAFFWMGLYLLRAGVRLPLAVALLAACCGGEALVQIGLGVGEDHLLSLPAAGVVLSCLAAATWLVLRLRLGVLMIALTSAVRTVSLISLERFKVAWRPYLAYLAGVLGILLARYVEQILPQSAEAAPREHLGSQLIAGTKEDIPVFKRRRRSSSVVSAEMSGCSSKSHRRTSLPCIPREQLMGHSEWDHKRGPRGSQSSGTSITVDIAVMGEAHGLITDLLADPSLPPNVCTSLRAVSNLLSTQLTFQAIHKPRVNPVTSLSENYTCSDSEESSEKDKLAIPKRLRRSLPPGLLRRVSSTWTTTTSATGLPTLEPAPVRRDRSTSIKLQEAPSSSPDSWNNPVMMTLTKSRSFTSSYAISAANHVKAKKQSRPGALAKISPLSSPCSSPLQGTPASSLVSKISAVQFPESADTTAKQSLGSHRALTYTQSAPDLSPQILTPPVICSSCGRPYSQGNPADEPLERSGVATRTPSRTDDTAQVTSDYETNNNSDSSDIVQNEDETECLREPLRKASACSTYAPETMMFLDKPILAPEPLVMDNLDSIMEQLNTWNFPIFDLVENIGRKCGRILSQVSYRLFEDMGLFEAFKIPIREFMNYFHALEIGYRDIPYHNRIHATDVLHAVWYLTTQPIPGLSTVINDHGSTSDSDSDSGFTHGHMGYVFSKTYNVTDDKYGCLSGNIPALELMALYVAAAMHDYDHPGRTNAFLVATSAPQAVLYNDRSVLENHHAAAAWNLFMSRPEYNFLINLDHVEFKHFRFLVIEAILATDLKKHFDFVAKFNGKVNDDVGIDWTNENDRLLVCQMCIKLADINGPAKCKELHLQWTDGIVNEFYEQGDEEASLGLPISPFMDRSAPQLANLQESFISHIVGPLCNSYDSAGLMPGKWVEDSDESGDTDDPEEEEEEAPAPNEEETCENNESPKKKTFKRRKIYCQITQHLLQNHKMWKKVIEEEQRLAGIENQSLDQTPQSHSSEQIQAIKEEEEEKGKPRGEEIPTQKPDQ
T2 sequence (Q9NP56 whole entry): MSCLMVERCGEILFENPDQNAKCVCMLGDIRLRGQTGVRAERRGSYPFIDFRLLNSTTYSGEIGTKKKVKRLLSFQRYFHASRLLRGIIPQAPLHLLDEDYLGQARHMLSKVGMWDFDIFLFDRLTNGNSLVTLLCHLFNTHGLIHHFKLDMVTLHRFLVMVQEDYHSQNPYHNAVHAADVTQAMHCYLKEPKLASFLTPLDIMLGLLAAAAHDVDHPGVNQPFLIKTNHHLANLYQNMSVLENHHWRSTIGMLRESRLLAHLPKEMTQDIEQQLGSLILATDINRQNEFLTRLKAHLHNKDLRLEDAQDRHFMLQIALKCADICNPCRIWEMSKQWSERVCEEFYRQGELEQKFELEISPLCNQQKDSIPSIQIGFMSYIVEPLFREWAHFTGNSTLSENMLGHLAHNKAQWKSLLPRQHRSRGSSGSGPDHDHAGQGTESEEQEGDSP
T3 sequence (Q08499 whole entry): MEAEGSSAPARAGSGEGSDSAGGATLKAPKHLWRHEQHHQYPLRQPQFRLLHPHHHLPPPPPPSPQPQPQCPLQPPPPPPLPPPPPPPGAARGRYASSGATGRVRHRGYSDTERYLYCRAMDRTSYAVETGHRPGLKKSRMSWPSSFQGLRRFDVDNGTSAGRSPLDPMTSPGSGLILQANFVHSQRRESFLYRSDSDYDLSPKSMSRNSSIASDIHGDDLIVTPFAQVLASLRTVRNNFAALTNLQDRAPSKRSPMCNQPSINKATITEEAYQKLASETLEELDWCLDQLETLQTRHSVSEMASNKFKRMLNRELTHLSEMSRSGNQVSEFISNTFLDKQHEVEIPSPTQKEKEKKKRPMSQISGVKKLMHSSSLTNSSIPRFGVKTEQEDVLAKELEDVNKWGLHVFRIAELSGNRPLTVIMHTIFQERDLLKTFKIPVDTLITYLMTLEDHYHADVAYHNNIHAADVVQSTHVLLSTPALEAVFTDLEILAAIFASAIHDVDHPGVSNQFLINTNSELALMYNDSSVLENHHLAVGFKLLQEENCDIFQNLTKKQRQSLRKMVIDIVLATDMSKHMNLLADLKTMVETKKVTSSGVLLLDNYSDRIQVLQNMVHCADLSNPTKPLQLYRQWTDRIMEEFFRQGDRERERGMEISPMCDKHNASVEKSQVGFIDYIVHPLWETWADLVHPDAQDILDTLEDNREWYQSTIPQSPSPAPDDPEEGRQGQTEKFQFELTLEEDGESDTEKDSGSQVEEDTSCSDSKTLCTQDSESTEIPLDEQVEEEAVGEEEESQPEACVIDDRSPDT
T4 sequence (Q13946 whole entry): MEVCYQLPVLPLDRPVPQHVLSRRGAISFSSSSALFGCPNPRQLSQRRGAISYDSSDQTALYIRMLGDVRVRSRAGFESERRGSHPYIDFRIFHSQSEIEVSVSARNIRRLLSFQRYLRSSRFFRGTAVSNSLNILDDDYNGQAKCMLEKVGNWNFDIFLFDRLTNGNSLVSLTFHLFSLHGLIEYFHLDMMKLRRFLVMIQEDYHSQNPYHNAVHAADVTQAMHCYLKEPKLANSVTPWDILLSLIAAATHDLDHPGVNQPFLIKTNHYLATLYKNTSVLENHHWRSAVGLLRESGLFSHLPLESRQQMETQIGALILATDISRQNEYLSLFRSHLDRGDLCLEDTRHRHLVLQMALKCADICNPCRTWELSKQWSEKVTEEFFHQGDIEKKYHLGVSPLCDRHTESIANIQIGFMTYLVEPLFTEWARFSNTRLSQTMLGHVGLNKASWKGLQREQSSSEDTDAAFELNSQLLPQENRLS
T1 sequence (Q07343 whole entry): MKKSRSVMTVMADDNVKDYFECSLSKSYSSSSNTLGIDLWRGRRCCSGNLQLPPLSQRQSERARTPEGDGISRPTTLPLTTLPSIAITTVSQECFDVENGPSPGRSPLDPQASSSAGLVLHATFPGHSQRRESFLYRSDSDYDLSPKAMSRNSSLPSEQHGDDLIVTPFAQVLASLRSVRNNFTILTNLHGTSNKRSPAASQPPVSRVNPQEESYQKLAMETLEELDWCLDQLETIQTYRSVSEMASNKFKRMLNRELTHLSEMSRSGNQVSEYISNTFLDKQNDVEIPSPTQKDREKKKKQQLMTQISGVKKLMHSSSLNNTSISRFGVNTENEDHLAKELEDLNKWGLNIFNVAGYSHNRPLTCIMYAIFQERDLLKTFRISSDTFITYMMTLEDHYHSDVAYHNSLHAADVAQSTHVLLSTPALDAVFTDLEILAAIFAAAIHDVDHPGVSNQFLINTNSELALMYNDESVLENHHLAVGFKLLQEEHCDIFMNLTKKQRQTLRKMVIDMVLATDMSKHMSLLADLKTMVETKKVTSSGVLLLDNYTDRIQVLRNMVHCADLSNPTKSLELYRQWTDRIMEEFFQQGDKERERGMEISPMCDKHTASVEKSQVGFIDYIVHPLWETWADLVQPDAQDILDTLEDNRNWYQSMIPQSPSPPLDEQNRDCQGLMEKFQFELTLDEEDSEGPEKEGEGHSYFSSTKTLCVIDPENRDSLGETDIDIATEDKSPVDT
Chain of cAMP and cAMP-inhibited cGMP 3',5'-cyclic phosphodiesterase 10A (Homo sapiens) (Q9Y233 whole entry): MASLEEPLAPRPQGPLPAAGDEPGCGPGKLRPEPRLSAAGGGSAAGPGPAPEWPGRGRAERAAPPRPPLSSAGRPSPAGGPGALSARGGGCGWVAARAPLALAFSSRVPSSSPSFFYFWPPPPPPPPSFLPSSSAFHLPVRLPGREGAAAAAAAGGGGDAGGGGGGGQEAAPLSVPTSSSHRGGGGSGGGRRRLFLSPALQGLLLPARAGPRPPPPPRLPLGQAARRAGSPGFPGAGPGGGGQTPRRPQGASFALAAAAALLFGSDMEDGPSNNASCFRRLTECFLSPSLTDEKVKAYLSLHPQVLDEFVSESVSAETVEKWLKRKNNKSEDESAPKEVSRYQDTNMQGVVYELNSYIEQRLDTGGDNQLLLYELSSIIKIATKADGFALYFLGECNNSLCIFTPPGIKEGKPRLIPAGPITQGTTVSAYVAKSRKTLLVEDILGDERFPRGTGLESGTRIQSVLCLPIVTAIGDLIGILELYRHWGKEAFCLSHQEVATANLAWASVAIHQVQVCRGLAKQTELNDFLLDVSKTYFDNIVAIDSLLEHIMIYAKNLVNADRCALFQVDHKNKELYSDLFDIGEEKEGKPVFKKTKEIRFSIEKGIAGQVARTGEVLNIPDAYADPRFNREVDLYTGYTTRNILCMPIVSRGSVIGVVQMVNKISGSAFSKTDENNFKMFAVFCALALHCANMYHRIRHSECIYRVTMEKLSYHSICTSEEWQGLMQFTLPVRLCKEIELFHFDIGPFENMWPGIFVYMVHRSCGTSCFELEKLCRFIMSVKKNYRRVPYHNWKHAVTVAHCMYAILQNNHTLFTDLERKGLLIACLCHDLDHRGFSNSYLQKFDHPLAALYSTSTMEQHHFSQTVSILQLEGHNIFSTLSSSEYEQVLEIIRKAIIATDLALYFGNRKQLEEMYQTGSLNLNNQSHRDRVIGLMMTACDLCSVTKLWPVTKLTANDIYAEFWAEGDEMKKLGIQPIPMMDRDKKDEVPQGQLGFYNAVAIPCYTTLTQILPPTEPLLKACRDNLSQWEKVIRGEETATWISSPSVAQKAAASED
T5 sequence (Q13946 whole entry, looked up): as the sequence (Q13946 whole entry) above
T5 sequence (Q9NP56 whole entry, looked up): as the sequence (Q9NP56 whole entry) above

In the case of `O=[N+]([O-])c1cc(Cl)ccc1Sc1ccncc1`, the IC50 in data set [1] was determined as 4400 nM; in data set [3] it was 13900 nM; in data set [4], 3000 nM; in data set [10] it was 720 nM. Moreover, the inhibition entry in data set [2] and in data set [5] was “Active” in each case. For the same molecule, the inhibition in [6] was determined as 33%; in data set [7], 74%; in data set [8], 91%; in data set [9], 76%; in [12], 77%. For the same molecule, the result in [11] was Active.
Consider `O=[N+]([O-])c1cc(Cl)ccc1Sc1ccccc1Br`, for which the inhibition result in data set [2] and in data set [5] was “Active” in each case. Besides, the IC50 in [3] was 1410 nM; in [10], 990 nM. The inhibition in data set [6] worked out at 60%; in data set [7], 44%; in data set [8], 79%; in data set [9], 92%; in data set [12], 30%. The outcome in [11] was Active.
For `O=[N+]([O-])c1ccc(Cl)cc1Sc1ccccc1Br`, the inhibition result in data set [2] and in data set [5] was “Active” each time. Moreover, the IC50 in [3] is 2200 nM; in data set [10], 1010 nM. In addition, the inhibition in data set [6] is 16%; in [7] it was 2%; in data set [8] it was 69%; in data set [9], 71%; in data set [12] it was 6%. Moreover, the result in [11] was Active.
On to `Cc1ccc([N+](=O)[O-])cc1S(=O)(=O)N(C)C`, for which the results for the IC50 in data set [1] and in data set [4] were 1800 nM and 1280 nM, respectively. For the same molecule, the inhibition in data set [6] came to 0.43%; in data set [8] it was 99%.
Consider `O=[N+]([O-])c1ccc(Sc2ccccn2)c(Cl)c1`, for which the inhibition result in [2], in [5] and in [13] was “Active” in each case. The inhibition in data set [6] is 44%; in data set [7] it was 24%; in [8] it was 69%; in [9] it was 39%; in [12] it was 35%. Moreover, in data set [10], the IC50 was found to be 1290 nM. In [11], the outcome was Active.
`S=c1[nH]c2ccccc2c(=S)n1-c1ccccc1` gave an IC50 in data set [14] of 1040 nM. Moreover, in [15], the Activity entry was “Non-toxic”.
Turning to `COc1ccc(C2CNC(=O)C2)cc1OC1CCCC1` (stereo not drawn) [ROLIPRAM], the Activity entry in [16] and in data set [17] was “Toxic” each time. The inhibition in data set [6] was 9.42%; in [8], 3.1%.
In turn, `COc1cc(COC(=O)c2ccc(-c3ccccc3)o2)cc(OC)c1OC` displayed a 50% inhibitory concentration (IC50) in data set [14] of 5170 nM. Besides, in [15], the Activity entry was “Non-toxic”.
Consider `O=[N+]([O-])c1ccc(Sc2ccncc2)c(Cl)c1`, for which the inhibition came out at 1% in data set [18]; 2.4% in data set [19]; 39% in data set [21]; 21% in [22]; 27% in [6]; 65% in data set [7]. Also, the inhibition came out at 85% in data set [8], 94% in data set [9], 29.4% in [23] and 69% in data set [12]. Moreover, the outcome in [20] was inactive. Besides, the IC50 is 6600 nM in data set [1], 600 nM in [3], 7300 nM in data set [4] and 180 nM in data set [10]. In addition, the inhibition result in data set [2] and in [5] was “Active” each time. The outcome in [11] was Active.
Take `Nc1ccc(Sc2ccc(Cl)cc2[N+](=O)[O-])cc1`: the inhibition in data set [18] was determined as 7%; in [19] it was 1.2%; in data set [21], 36%; in data set [22], 28%; in data set [6], 37%; in data set [7], 7%. Further, the inhibition was determined as 81% in [8], 82% in data set [9], 57.5% in data set [23] and 4% in data set [12]. Further, in [20], the outcome was inactive. The Activity result in data set [24] is “Non-toxic”. Also, the result in data set [25] and in data set [11] was Active. Further, the inhibition entry in data set [2] and in [5] was “Active” throughout. The IC50 in [3] was determined as 3000 nM; in data set [10] it was 370 nM.
`Br.OCC/N=c1/nc(-c2ccccc2)n(-c2ccccc2)s1` came in with an IC50 in data set [14] of 1110 nM. For the same molecule, the Activity result in data set [15] is “Non-toxic”.
`O=[N+]([O-])c1cc(Cl)ccc1Sc1ccccc1`: the inhibition result in data set [2] and in data set [5] was “Active” in each case. Also, the IC50 in [3] and in data set [10] was 1500 nM in each case. In addition, the inhibition was determined as 46% in data set [6]; 13% in data set [7]; 87% in [8]; 74% in data set [9]; 28% in data set [12]. In addition, the outcome in data set [11] was Active.
Take `O=C(Nc1c(Cl)cncc1Cl)c1ccc(OC(F)F)c(OCC2CC2)c1` [ROFLUMILAST]: the Activity result in [26] and in [16] was “Toxic” throughout.
For the molecule `Nc1ccc(Sc2ccc([N+](=O)[O-])c(Cl)c2)cc1`, the inhibition entry in [2] and in data set [5] was “Active” each time. Moreover, the inhibition in data set [6] was 22%; in data set [7] it was 3%; in data set [8], 79%; in data set [9], 42%; in data set [12], 2%. Besides, the IC50 in [10] was 1470 nM. Moreover, the outcome in [11] was Active.

The values are drawn from ChEMBL document CHEMBL3352280, “Modulation of cAMP-specific PDE without emetogenic activity: new sulfide-like PDE7 inhibitors” (J Med Chem, 2014).
